The text below walks through data of ChEMBL document CHEMBL1137650, “An OXA-66/OXA-51-like carbapenemase and possibly an efflux pump are associated with resistance to imipenem in Acinetobacter baumannii” (2007).

For orientation: MIC means the lowest concentration found to suppress growth. A lower MIC goes with a more susceptible organism.

≈ marks a conversion by molar mass, not a printed value.

The first assay relates to Acinetobacter baumannii. As to the kind of experiment: Antibacterial activity against imipenem-resistant Acinetobacter baumannii abh39 by broth dilution method. Type of assay: functional. In outline:
(§1)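 Clinical isolates were collected at three Taiwan hospitals (1993–2003) and grown in tryptic soy broth at 37°C for 18 h. MIC by broth dilution following CLSI recommendations.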
Regarding `NCC[C@H](O)C(=O)N[C@@H]1C[C@H](N)[C@@H](O[C@H]2O[C@H](CN)[C@@H](O)[C@H](O)[C@H]2O)[C@H](O)[C@H]1O[C@H]1O[C@H](CO)[C@@H](O)[C@H](N)[C@H]1O` [AMIKACIN], the MIC is above 256 µg/mL.

A further assay concerns Acinetobacter baumannii. Kind of assay: Antibacterial activity against imipenem-resistant Acinetobacter baumannii abh14 by broth dilution method. It is filed as functional. In outline: as §1
(In broth dilution the organism is exposed to a series of concentrations in liquid medium.)
Turning to `NCC[C@H](O)C(=O)N[C@@H]1C[C@H](N)[C@@H](O[C@H]2O[C@H](CN)[C@@H](O)[C@H](O)[C@H]2O)[C@H](O)[C@H]1O[C@H]1O[C@H](CO)[C@@H](O)[C@H](N)[C@H]1O` [AMIKACIN], the MIC is above 256 µg/mL.

The next assay relates to Acinetobacter baumannii. As to the kind of experiment: Antibacterial activity against imipenem-susceptible Acinetobacter baumannii ab1254 by broth dilution method. It is filed as functional. In outline: as §1
In turn, `NCC[C@H](O)C(=O)N[C@@H]1C[C@H](N)[C@@H](O[C@H]2O[C@H](CN)[C@@H](O)[C@H](O)[C@H]2O)[C@H](O)[C@H]1O[C@H]1O[C@H](CO)[C@@H](O)[C@H](N)[C@H]1O` [AMIKACIN] returned an MIC above 256 µg/mL.

The test system of the next assay is Acinetobacter baumannii. As to the kind of experiment: Antibacterial activity against imipenem-resistant Acinetobacter baumannii ab1265 by broth dilution method. Type of assay: functional. In outline: as §1
Compound `NCC[C@H](O)C(=O)N[C@@H]1C[C@H](N)[C@@H](O[C@H]2O[C@H](CN)[C@@H](O)[C@H](O)[C@H]2O)[C@H](O)[C@H]1O[C@H]1O[C@H](CO)[C@@H](O)[C@H](N)[C@H]1O` [AMIKACIN] returned an MIC above 256 µg/mL.

A further assay concerns Acinetobacter baumannii. As to the kind of experiment: Antibacterial activity against imipenem-susceptible Acinetobacter baumannii ab4 by broth dilution method. It is filed as functional. In outline:
as §1
Regarding `NCC[C@H](O)C(=O)N[C@@H]1C[C@H](N)[C@@H](O[C@H]2O[C@H](CN)[C@@H](O)[C@H](O)[C@H]2O)[C@H](O)[C@H]1O[C@H]1O[C@H](CO)[C@@H](O)[C@H](N)[C@H]1O` [AMIKACIN], the MIC turned out to be 8 µg/mL (≈ 13.7 µM).

The next assay relates to Acinetobacter baumannii. As to the kind of experiment: Antibacterial activity against imipenem-intermediate Acinetobacter baumannii ab1297 by broth dilution method. Type of assay: functional. Summed up:
(§2)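 Clinical A. baumannii isolates collected at three Taiwanese hospitals, routinely grown in tryptic soy broth at 37°C for 18 h. MICs (μg ml⁻¹) were determined by broth dilution following CLSI recommendations, or by Etest strips following the manufacturer's instructions.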
The compound `NCC[C@H](O)C(=O)N[C@@H]1C[C@H](N)[C@@H](O[C@H]2O[C@H](CN)[C@@H](O)[C@H](O)[C@H]2O)[C@H](O)[C@H]1O[C@H]1O[C@H](CO)[C@@H](O)[C@H](N)[C@H]1O` [AMIKACIN] showed an MIC above 256 µg/mL.

The subject of another assay is Acinetobacter baumannii. Kind of assay: Antibacterial activity against imipenem-resistant Acinetobacter baumannii abh37 by broth dilution method. Type of assay: functional. Summed up:
as §1
`NCC[C@H](O)C(=O)N[C@@H]1C[C@H](N)[C@@H](O[C@H]2O[C@H](CN)[C@@H](O)[C@H](O)[C@H]2O)[C@H](O)[C@H]1O[C@H]1O[C@H](CO)[C@@H](O)[C@H](N)[C@H]1O` [AMIKACIN] gave an MIC above 256 µg/mL.

The subject of another assay is Acinetobacter baumannii. Kind of assay: Antibacterial activity against imipenem-resistant Acinetobacter baumannii abh9 by broth dilution method. Type of assay: functional. Summed up:
as §1
Consider `NCC[C@H](O)C(=O)N[C@@H]1C[C@H](N)[C@@H](O[C@H]2O[C@H](CN)[C@@H](O)[C@H](O)[C@H]2O)[C@H](O)[C@H]1O[C@H]1O[C@H](CO)[C@@H](O)[C@H](N)[C@H]1O` [AMIKACIN], for which the MIC was above 256 µg/mL.

The subject of another assay is Acinetobacter baumannii. Kind of assay: Antibacterial activity against imipenem-susceptible Acinetobacter baumannii ab20 by broth dilution method. Type of assay: functional. In outline: as §1
On to `NCC[C@H](O)C(=O)N[C@@H]1C[C@H](N)[C@@H](O[C@H]2O[C@H](CN)[C@@H](O)[C@H](O)[C@H]2O)[C@H](O)[C@H]1O[C@H]1O[C@H](CO)[C@@H](O)[C@H](N)[C@H]1O` [AMIKACIN], for which the MIC is 128 µg/mL (≈ 219 µM).

For another assay, the system named is Acinetobacter baumannii. Kind of assay: Antibacterial activity against imipenem-resistant Acinetobacter baumannii abh18 by broth dilution method. It is filed as functional. Summed up:
as §1
On to `NCC[C@H](O)C(=O)N[C@@H]1C[C@H](N)[C@@H](O[C@H]2O[C@H](CN)[C@@H](O)[C@H](O)[C@H]2O)[C@H](O)[C@H]1O[C@H]1O[C@H](CO)[C@@H](O)[C@H](N)[C@H]1O` [AMIKACIN], for which the MIC is above 256 µg/mL.

The subject of the next assay is Acinetobacter baumannii. As to the kind of experiment: Antibacterial activity against imipenem-resistant Acinetobacter baumannii abh20 by broth dilution method. Type of assay: functional. In outline: as §1
On to `NCC[C@H](O)C(=O)N[C@@H]1C[C@H](N)[C@@H](O[C@H]2O[C@H](CN)[C@@H](O)[C@H](O)[C@H]2O)[C@H](O)[C@H]1O[C@H]1O[C@H](CO)[C@@H](O)[C@H](N)[C@H]1O` [AMIKACIN], for which the MIC is above 256 µg/mL.

The next assay concerns Acinetobacter baumannii. As to the kind of experiment: Antibacterial activity against imipenem-resistant Acinetobacter baumannii ab1266 by broth dilution method. Type of assay: functional. Summed up: as §1
Compound `NCC[C@H](O)C(=O)N[C@@H]1C[C@H](N)[C@@H](O[C@H]2O[C@H](CN)[C@@H](O)[C@H](O)[C@H]2O)[C@H](O)[C@H]1O[C@H]1O[C@H](CO)[C@@H](O)[C@H](N)[C@H]1O` [AMIKACIN] had an MIC above 256 µg/mL.

The test system of the next assay is Acinetobacter baumannii. Kind of assay: Antibacterial activity against imipenem-resistant Acinetobacter baumannii abh26 by broth dilution method. Type of assay: functional. Summed up:
as §1
Regarding `NCC[C@H](O)C(=O)N[C@@H]1C[C@H](N)[C@@H](O[C@H]2O[C@H](CN)[C@@H](O)[C@H](O)[C@H]2O)[C@H](O)[C@H]1O[C@H]1O[C@H](CO)[C@@H](O)[C@H](N)[C@H]1O` [AMIKACIN], the MIC was above 256 µg/mL.

A further assay concerns Acinetobacter baumannii. As to the kind of experiment: Antibacterial activity against imipenem-resistant Acinetobacter baumannii abh11 by broth dilution method. It is filed as functional. In outline: as §1
As to `NCC[C@H](O)C(=O)N[C@@H]1C[C@H](N)[C@@H](O[C@H]2O[C@H](CN)[C@@H](O)[C@H](O)[C@H]2O)[C@H](O)[C@H]1O[C@H]1O[C@H](CO)[C@@H](O)[C@H](N)[C@H]1O` [AMIKACIN], the MIC was above 256 µg/mL.

Another assay has as its system Acinetobacter baumannii. As to the kind of experiment: Antibacterial activity against imipenem-susceptible Acinetobacter baumannii ab1308 by broth dilution method. It is filed as functional. In outline:
as §2
`NCC[C@H](O)C(=O)N[C@@H]1C[C@H](N)[C@@H](O[C@H]2O[C@H](CN)[C@@H](O)[C@H](O)[C@H]2O)[C@H](O)[C@H]1O[C@H]1O[C@H](CO)[C@@H](O)[C@H](N)[C@H]1O` [AMIKACIN]: the MIC is above 256 µg/mL.

The next assay deals with Acinetobacter baumannii. As to the kind of experiment: Antibacterial activity against imipenem-susceptible Acinetobacter baumannii ab3 by broth dilution method. It is filed as functional. Summed up: as §1
`NCC[C@H](O)C(=O)N[C@@H]1C[C@H](N)[C@@H](O[C@H]2O[C@H](CN)[C@@H](O)[C@H](O)[C@H]2O)[C@H](O)[C@H]1O[C@H]1O[C@H](CO)[C@@H](O)[C@H](N)[C@H]1O` [AMIKACIN] displayed an MIC of 3 µg/mL (≈ 5.12 µM).

In another assay the test system is Acinetobacter baumannii. Kind of assay: Antibacterial activity against imipenem-susceptible Acinetobacter baumannii ab1316 by broth dilution method. It is filed as functional. In outline: as §2
As for `NCC[C@H](O)C(=O)N[C@@H]1C[C@H](N)[C@@H](O[C@H]2O[C@H](CN)[C@@H](O)[C@H](O)[C@H]2O)[C@H](O)[C@H]1O[C@H]1O[C@H](CO)[C@@H](O)[C@H](N)[C@H]1O` [AMIKACIN], the MIC was above 256 µg/mL.

In a further assay the test system is Acinetobacter baumannii. Kind of assay: Antibacterial activity against imipenem-resistant Acinetobacter baumannii abh29 by broth dilution method. Type of assay: functional. Summed up:
as §1
Regarding `NCC[C@H](O)C(=O)N[C@@H]1C[C@H](N)[C@@H](O[C@H]2O[C@H](CN)[C@@H](O)[C@H](O)[C@H]2O)[C@H](O)[C@H]1O[C@H]1O[C@H](CO)[C@@H](O)[C@H](N)[C@H]1O` [AMIKACIN], the MIC was above 256 µg/mL.

Another assay relates to Acinetobacter baumannii. Kind of assay: Antibacterial activity against imipenem-resistant Acinetobacter baumannii abh13 by broth dilution method. It is filed as functional. Summed up:
as §1
Consider `NCC[C@H](O)C(=O)N[C@@H]1C[C@H](N)[C@@H](O[C@H]2O[C@H](CN)[C@@H](O)[C@H](O)[C@H]2O)[C@H](O)[C@H]1O[C@H]1O[C@H](CO)[C@@H](O)[C@H](N)[C@H]1O` [AMIKACIN], for which the MIC is above 256 µg/mL.

In another assay the test system is Acinetobacter baumannii. As to the kind of experiment: Antibacterial activity against imipenem-resistant Acinetobacter baumannii abh17 by broth dilution method. Type of assay: functional. Summed up: as §1
In turn, `NCC[C@H](O)C(=O)N[C@@H]1C[C@H](N)[C@@H](O[C@H]2O[C@H](CN)[C@@H](O)[C@H](O)[C@H]2O)[C@H](O)[C@H]1O[C@H]1O[C@H](CO)[C@@H](O)[C@H](N)[C@H]1O` [AMIKACIN] came in with an MIC above 256 µg/mL.

Another assay concerns Acinetobacter baumannii. As to the kind of experiment: Antibacterial activity against imipenem-susceptible Acinetobacter baumannii ab12 by broth dilution method. It is filed as functional. Summed up: as §1
In the case of `NCC[C@H](O)C(=O)N[C@@H]1C[C@H](N)[C@@H](O[C@H]2O[C@H](CN)[C@@H](O)[C@H](O)[C@H]2O)[C@H](O)[C@H]1O[C@H]1O[C@H](CO)[C@@H](O)[C@H](N)[C@H]1O` [AMIKACIN], the MIC is above 256 µg/mL.

A further assay relates to Acinetobacter baumannii. As to the kind of experiment: Antibacterial activity against imipenem-resistant Acinetobacter baumannii abh36 by broth dilution method. It is filed as functional. Summed up:
as §1
Regarding `NCC[C@H](O)C(=O)N[C@@H]1C[C@H](N)[C@@H](O[C@H]2O[C@H](CN)[C@@H](O)[C@H](O)[C@H]2O)[C@H](O)[C@H]1O[C@H]1O[C@H](CO)[C@@H](O)[C@H](N)[C@H]1O` [AMIKACIN], the MIC was above 256 µg/mL.

A further assay concerns Acinetobacter baumannii. Kind of assay: Antibacterial activity against imipenem-susceptible Acinetobacter baumannii ab8 by broth dilution method. Type of assay: functional. Summed up: as §1
For `NCC[C@H](O)C(=O)N[C@@H]1C[C@H](N)[C@@H](O[C@H]2O[C@H](CN)[C@@H](O)[C@H](O)[C@H]2O)[C@H](O)[C@H]1O[C@H]1O[C@H](CO)[C@@H](O)[C@H](N)[C@H]1O` [AMIKACIN], the MIC is 12 µg/mL (≈ 20.5 µM).
